From ChEMBL document CHEMBL2169868, “Flavone-based novel antidiabetic and antidyslipidemic agents” (J Med Chem, 2012)
The source made the active and inactive calls. The calls are words filed in the database; no cut-off is given here.

Legend:
Syrian golden hamster [1] = test: Antidyslipidemic activity in high fructose and high-fat diet fed dyslipidemic Syrian golden hamster model assessed as reduction in body weight at 25 mg/kg/day for 7 days; assay type: functional, Mesocricetus auratus; parameters: scale not given: the % may be the effect or the level left
How it was run: (§1)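 Syrian golden hamsters fed high-fructose high-fat diet; oral dosing in 1% gum acacia at 10, 30, 100 mg/kg (or 25 mg/kg) for 7 days, sham control given vehicle; plasma TG, cholesterol, LDL-C, HDL-C, glycerol and NEFA (kits), lipoprotein lipase activity and body weight; % change versus HFD control, six hamsters per group.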

Mus musculus [2] = test: Antidyslipidemic activity in diabetic C57BL/KsJ db/db mouse model assessed as increase in plasma HDL-C/cholesterol ratio at 25 mg/kg, po qd for 10 days; assay type: functional
How it was run: (§2)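 db/db mice (blood glucose 200−350, TG 170−250, cholesterol 170−250, HDL-C 32−40 mg/dL) dosed orally at 25 mg/kg daily for 10 days; retro-orbital blood taken on day 11 for plasma TG, cholesterol and HDL-C (and HDL-C/CHOL ratio); mean % change versus vehicle control, 5 mice per group; Student t test.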

Mus musculus [3] = test: Antidyslipidemic activity in diabetic C57BL/KsJ db/db mouse model assessed as reduction in plasma triglyceride level at 25 mg/kg, po qd for 10 days; assay type: functional; parameters: scale not given: the % may be the effect or the level left; how it was run: as §2
Mus musculus [4] = test: Antihyperglycemic activity in diabetic C57BL/KsJ db/db mouse model assessed as reduction in hyperglycemia at 25 mg/kg, po qd for 10 days; assay type: functional; parameters: scale not given: the % may be the effect or the level left
How it was run: (§3)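 db/db mice (C57BL/KsJ, 12−18 weeks, 40−50 g, glucose 200−350 mg/dL), housed at 23 ± 2.0 °C on a 12 h light cycle. Oral dosing daily for 10 days. Blood glucose checked each morning through day 9. Body weight recorded daily from day 1 to day 10. Mean % change versus vehicle, 5 mice per group; Student t test.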

Mus musculus [5] = test: Antihyperglycemic activity in diabetic C57BL/KsJ db/db mouse model assessed as improvement in glucose tolerance in hyperglycemia at 25 mg/kg, po qd for 10 days; assay type: functional
How it was run: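 Male/female C57BL/KsJ db/db mice, 12−18 weeks, 40−50 g, selected for glucose 200−350 mg/dL. Oral dosing daily for 10 days. OGTT on day 10 after an overnight fast: compound at −30 min, then 3 g/kg oral glucose at 0 min. Glucose read at 30, 60, 90 and 120 min. AUC taken versus vehicle, 5 mice per group.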

Syrian golden hamster [6] = test: Antidyslipidemic activity in high fructose and high-fat diet fed dyslipidemic Syrian golden hamster model assessed as increase in HDL-cholesterol level at 25 mg/kg/day for 7 days; assay type: functional, Mesocricetus auratus
Mus musculus [7] = test: Antihyperglycemic activity in diabetic C57BL/KsJ db/db mouse model assessed as reduction in plasma insulin level in hyperglycemia at 25 mg/kg, po qd for 10 days; assay type: functional; parameters: scale not given: the % may be the effect or the level left
How it was run: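 db/db mice dosed orally every day for 10 days. On day 11, retro-orbital blood was drawn and plasma insulin measured. Mean % change versus vehicle-treated control, 5 mice per group; Student t test.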

Syrian golden hamster [8] = test: Antidyslipidemic activity in high fructose and high-fat diet fed dyslipidemic Syrian golden hamster model assessed as reduction in LDL-cholesterol level at 25 mg/kg/day for 7 days; assay type: functional, Mesocricetus auratus; parameters: scale not given: the % may be the effect or the level left; how it was run: as §1
Mus musculus [9] = test: Antidyslipidemic activity in diabetic C57BL/KsJ db/db mouse model assessed as increase in plasma HDL-cholesterol level at 25 mg/kg, po qd for 10 days; assay type: functional; how it was run: as §2
Syrian golden hamster [10] = test: Antidyslipidemic activity in high fructose and high-fat diet fed dyslipidemic Syrian golden hamster model assessed as reduction in cholesterol level at 25 mg/kg/day for 7 days; assay type: functional, Mesocricetus auratus; parameters: scale not given: the % may be the effect or the level left
Mus musculus [11] = test: Reduction in body weight in diabetic C57BL/KsJ db/db mouse model in hyperglycemia at 25 mg/kg, po qd for 10 days relative to untreated control; assay type: functional; how it was run: as §3
Syrian golden hamster [12] = test: Antidyslipidemic activity in high fructose and high-fat diet fed dyslipidemic Syrian golden hamster model assessed as reduction in triglyceride level at 25 mg/kg/day for 7 days; assay type: functional, Mesocricetus auratus; parameters: scale not given: the % may be the effect or the level left
How it was run: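 HFD-fed Syrian golden hamsters, six per group, fed a high-fructose diet. Oral dosing in 1% gum acacia for 7 days. Sham group received vehicle. Plasma TG was measured and body weight tracked. Results given as % change versus HFD control.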

Mus musculus [13] = test: Antidyslipidemic activity in diabetic C57BL/KsJ db/db mouse model assessed as reduction in plasma cholesterol level at 25 mg/kg, po qd for 10 days; assay type: functional; parameters: scale not given: the % may be the effect or the level left; how it was run: as §2
[14] = Elimination half life in Sprague-Dawley rat at 2.5 mg/kg, iv by LC-MS/MS method; assay type: ADME, organism-based; parameters: dose 2.5 mg/kg, route intravenous; conditions: in vivo, read-out: beta t1/2 (converted)
How it was run: (§4)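 Male Sprague−Dawley rats given a single 2.5 mg/kg iv dose; one formulation was DMF/PG/water (2:4:4), 0.2 μ filtered. Blood drawn from 0.08 to 48 h. Plasma assayed by LC-MS/MS with linear range 0.78−400 ng/mL.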

Mus musculus [15] = test: Antidiabetic activity in diabetic C57BL/KsJ db/db mouse model assessed as improvement in glucose tolerance in hyperglycemia at 25 mg/kg, po measured 2 hrs post dose; assay type: functional
Mus musculus [16] = test: Antidiabetic activity in diabetic C57BL/KsJ db/db mouse model assessed as reduction in postprandial glucose level in hyperglycemia at 25 mg/kg, po measured 2 hrs post dose; assay type: functional; parameters: scale not given: the % may be the effect or the level left
How it was run: (§5)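 db/db mice (C57BL/KsJ, 12−18 weeks, 40−50 g; selected by glucose 200−350 mg/dL) dosed orally daily for 10 consecutive days at 1, 3, 10, 25 or 50 mg/kg; postprandial blood glucose profile recorded on day 6 with food access interrupted; mean % change versus vehicle in 5 animals per group; Student t test.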

[17] = Cmax in Sprague-Dawley rat at 25 mg/kg, po by LC-MS/MS method; assay type: ADME, organism-based; parameters: dose 25 mg/kg, route oral; conditions: in vivo
How it was run: (§6)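 Male Sprague−Dawley rats given a single 25 mg/kg oral dose (aqueous 0.5% methyl cellulose suspension for one compound). Blood drawn from 0.08 to 48 h. LC-MS/MS, linear range 0.78−400 ng/mL.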

[18] = Elimination half life in Sprague-Dawley rat at 25 mg/kg, po by LC-MS/MS method; assay type: ADME, organism-based; parameters: dose 25 mg/kg, route oral; conditions: in vivo, read-out: beta t1/2 (converted); how it was run: as §6
[19] = Tmax in Sprague-Dawley rat at 25 mg/kg, po by LC-MS/MS method; assay type: ADME, organism-based; parameters: dose 25 mg/kg, route oral; conditions: in vivo; how it was run: as §6
[20] = Plasma clearance in Sprague-Dawley rat at 25 mg/kg, po by LC-MS/MS method; assay type: ADME, organism-based; parameters: dose 25 mg/kg, route oral; how it was run: as §6
Mus musculus [21] = test: Antidiabetic activity in diabetic C57BL/KsJ db/db mouse model assessed as improvement in glucose tolerance in hyperglycemia at 1 mg/kg, po measured 2 hrs post dose; assay type: functional
Rattus norvegicus [22] = test: AUC in Sprague-Dawley rat at 2.5 mg/kg, iv by LC-MS/MS method; conditions: in vivo
[23] = Cmax in Sprague-Dawley rat at 2.5 mg/kg, iv by LC-MS/MS method; assay type: ADME, organism-based; parameters: dose 2.5 mg/kg, route intravenous; conditions: in vivo; how it was run: as §4
Mus musculus [24] = test: Antidiabetic activity in diabetic C57BL/KsJ db/db mouse model assessed as improvement in glucose tolerance in hyperglycemia at 3 mg/kg, po measured 2 hrs post dose; assay type: functional
Mus musculus [25] = test: Antidiabetic activity in diabetic C57BL/KsJ db/db mouse model assessed as reduction in postprandial glucose level in hyperglycemia at 10 mg/kg, po measured 2 hrs post dose; assay type: functional; parameters: scale not given: the % may be the effect or the level left; how it was run: as §5
Mus musculus [26] = test: Antidiabetic activity in diabetic C57BL/KsJ db/db mouse model assessed as improvement in glucose tolerance in hyperglycemia at 100 mg/kg, po measured 2 hrs post dose; assay type: functional
Rattus norvegicus [27] = test: Volume of distribution in Sprague-Dawley rat at 25 mg/kg, po by LC-MS/MS method; assay type: ADME, organism-based; parameters: dose 25 mg/kg, route oral; conditions: in vivo; how it was run: as §6
[28] = Plasma clearance in Sprague-Dawley rat at 2.5 mg/kg, iv by LC-MS/MS method; assay type: ADME, organism-based; parameters: dose 2.5 mg/kg, route intravenous; how it was run: as §4
[29] = Volume of distribution in Sprague-Dawley rat at 2.5 mg/kg, iv by LC-MS/MS method; assay type: ADME, organism-based; parameters: dose 2.5 mg/kg, route intravenous; conditions: in vivo; how it was run: as §4
[30] = Mean residence time in Sprague-Dawley rat at 25 mg/kg, po by LC-MS/MS method; assay type: ADME, organism-based; parameters: dose 25 mg/kg, route oral; conditions: in vivo; how it was run: as §6
Mus musculus [31] = test: Antidiabetic activity in diabetic C57BL/KsJ db/db mouse model assessed as reduction in postprandial glucose level in hyperglycemia at 50 mg/kg, po measured 2 hrs post dose; parameters: scale not given: the % may be the effect or the level left
Rattus norvegicus [32] = test: AUC in Sprague-Dawley rat at 25 mg/kg, po by LC-MS/MS method; conditions: in vivo
[33] = Oral bioavailability in Sprague-Dawley rat at 25 mg/kg by LC-MS/MS method; assay type: ADME, organism-based; conditions: in vivo; how it was run: as §6
Mus musculus [34] = test: Antidiabetic activity in diabetic C57BL/KsJ db/db mouse model assessed as reduction in postprandial glucose level in hyperglycemia at 3 mg/kg, po measured 2 hrs post dose; assay type: functional; parameters: scale not given: the % may be the effect or the level left; how it was run: as §5
Mus musculus [35] = test: Antidiabetic activity in diabetic C57BL/KsJ db/db mouse model assessed as reduction in postprandial glucose level in hyperglycemia at 1 mg/kg, po measured 2 hrs post dose; assay type: functional; parameters: scale not given: the % may be the effect or the level left; how it was run: as §5
Mus musculus [36] = test: Antidiabetic activity in diabetic C57BL/KsJ db/db mouse model assessed as improvement in glucose tolerance in hyperglycemia at 10 mg/kg, po measured 2 hrs post dose; assay type: functional
[37] = Mean residence time in Sprague-Dawley rat at 2.5 mg/kg, iv by LC-MS/MS method; assay type: ADME, organism-based; parameters: dose 2.5 mg/kg, route intravenous; conditions: in vivo; how it was run: as §4

For `CC(C)(C)NC[C@@H](O)COc1ccc2c(=O)cc(-c3cc(OCc4ccccc4)cc(OCc4ccccc4)c3)oc2c1`, the Activity (Syrian golden hamster [1]) was 3.73%, the “Percent increase in HDL-C/cholesterol ratio vs vehicle” value (Mus musculus [2]) was 28.8 and the Activity (Mus musculus [3]) was 14.1%. For the same compound, the Activity (Mus musculus [4]) was 34.1%, the Activity (Mus musculus [5]) was 33.3% and the Activity (Syrian golden hamster [6]) was 7.08%. The Activity (Mus musculus [7]) was 18%, the Activity (Syrian golden hamster [8]) was 9.78% and the Activity (Mus musculus [9]) was 8.3%. For the same compound, the Activity (Syrian golden hamster [10]) was 5.52%, the Activity (Mus musculus [11]) was “inactive” and the Activity (Syrian golden hamster [12]) was 8.4%. It also gave an Activity (Mus musculus [13]) of 15.9%.
`CC(C)NC[C@H](O)COc1ccc2c(=O)cc(-c3cc(O)cc(O)c3)oc2c1` gave a half-life [14] of 4.83 h, an Activity (Mus musculus [15]) of 41.1% and an Activity (Mus musculus [16]) of 31.6%. For the same compound, the Cmax [17] was 0.0212 µg/mL, the “Percent increase in HDL-C/cholesterol ratio vs vehicle” value (Mus musculus [2]) was 68.7 and the Activity (Mus musculus [3]) was 21%. The Activity (Mus musculus [4]) was 45.6%, the Activity (Mus musculus [5]) was 29.7% and the half-life [18] was 3.39 h. For the same compound, the Tmax [19] was 0.33 h, the CL/F [20] was 3.27 L/h/kg and the Activity (Mus musculus [21]) was 12%. For the same compound, the AUC (Rattus norvegicus [22]) was 0.756 µg·h/mL, the Cmax [23] was 1.81 µg/mL and the Activity (Mus musculus [24]) was 19.7%. For the same compound, the Activity (Mus musculus [25]) was 31.2%, the Activity (Mus musculus [26]) was 49.2% and the Vd (Rattus norvegicus [27]) was 16.18 L/kg. It also gave a clearance [28] of 3.3 L/h/kg, an Activity (Mus musculus [7]) of 39.2% and a Vd [29] of 16.2 L/kg. It also gave an Activity (Mus musculus [9]) of 23.1%, an MRT [30] of 5.96 h and an Activity (Mus musculus [31]) of 35.4%. It also gave an AUC (Rattus norvegicus [32]) of 0.0395 µg·h/mL, a bioavailability [33] of 0.52% and an Activity (Mus musculus [34]) of 27.1%. For the same compound, the Activity (Mus musculus [11]) was “inactive”, the Activity (Mus musculus [35]) was 12.1% and the Activity (Mus musculus [13]) was 27%. It also gave an Activity (Mus musculus [36]) of 30.7% and an MRT [37] of 4.9 h.
